According to ChEMBL document CHEMBL1125592, “Calcium channel blocking and positive inotropic activities of ethyl 5-cyano-1,4-dihydro-6-methyl-2-[(phenylsulfonyl)methyl]-4-aryl-3- pyridine-carboxylate and analogues. Synthesis and structure-activity relationships” (J Med Chem, 1991):
Calls of active or inactive are those of the source. No cut-off for these calls is given here.

How the values were obtained:
[1] = biological target: Voltage-gated L-type calcium channel (Rattus norvegicus, UniProt P22002+Q02485+P27732); experiment: Affinity to bind dihydropyridine receptor (DHP receptor) by inhibiting the radioligand [3H]nitrendipine; type: protein assay
Method in brief: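 [3H]nitrendipine displacement, rat brain cortical membranes. Each compound first screened at 1000 nM; if inhibition exceeded 40%, a four- to seven-point curve with unlabeled compound was run. IC50 generally mean of two experiments, each in triplicate. ">1000 nM" means under 40% inhibition of control binding at 1000 nM.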

Rattus norvegicus [2] = organism: Rattus norvegicus; experiment: Cardiovascular activity in isolated rat heart, concentration producing 25% increase in LV + dP/dtmax.; type: functional
Method in brief: (§1)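 Isolated Langendorff-perfused rat heart. Coronary flow (CF), LV +dP/dtmax and heart rate recorded during exposure to test agent. Value is the concentration giving a 25% rise in CF or in LV +dP/dtmax, mean ± SE. At least two hearts per compound.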

Rattus norvegicus [3] = organism: Rattus norvegicus; experiment: Cardiovascular activity in isolated rat heart, concentration producing 25% increase in CF (cardiac flow).; type: functional; method in brief: as §1

IC50 [1] | SMILES | EC25 (Rattus norvegicus [2]) | EC25 (Rattus norvegicus [3])
523 nM | CCOC(=O)C1=C(C)N=C(CSc2ccccc2)/C(=C(/O)OCC)C1c1cccnc1 (stereo not given) | – | –
1354 nM | CCO/C(O)=C1\C(CSc2ccccc2)=NC(C)=C(C#N)C1c1ccco1 (stereo not given) | – | –
> 1000 nM | CCOC(=O)C1=C(C[S+]([O-])c2ccccc2)N(C)C(C)=C(C#N)C1c1ccccc1C(F)(F)F (stereo not given) | – | –
> 1000 nM | CCO/C(O)=C1\C(C[S+]([O-])c2ccc(Cl)cc2)=NC(C)=C(C#N)C1c1ccccc1C(F)(F)F (stereo not given) | – | –
> 1000 nM | CCO/C(O)=C1\C(C[S+]([O-])c2ccc(NC(C)=O)cc2)=NC(C)=C(C#N)C1c1ccccc1C(F)(F)F (stereo not given) | – | –
1000 nM | CCO/C(O)=C1\C(CSc2ccncc2)=NC(C)=C(C#N)C1c1ccccc1C(F)(F)F (stereo not given) | – | –
300 nM | CCO/C(O)=C1\C(CS(=O)(=O)c2ccccc2)=NC(C)=C(C#N)C1c1cccc([N+](=O)[O-])c1 (stereo not given) | 520 nM | 510 nM
> 1000 nM | CCO/C(O)=C1\C(C[S+]([O-])c2ccccc2)=NC(C)=C(C#N)C1c1ccccc1OC(F)F (stereo not given) | – | –
> 1000 nM | CCCCc1ccc(S(=O)(=O)CC2=NC(C)=C(C#N)C(c3ccccc3C(F)(F)F)/C2=C(\O)OCC)c(C)c1 (stereo not given) | – | –
> 1000 nM | CCO/C(O)=C1\C(CS(=O)(=O)c2ccccc2)=NC(C)=C(C#N)C1c1cccnc1 (stereo not given) | – | –
> 1000 nM | CCO/C(O)=C1\C(CS(=O)(=O)c2ccccc2)=NC(C)=C(C#N)C1C1CCCCC1 (stereo not given) | 1090 nM | 520 nM
> 1000 nM | CCO/C(O)=C1\C(C[S+]([O-])c2ccccc2C)=NC(C)=C(C#N)C1c1ccccc1C(F)(F)F (stereo not given) | 130 nM | 800 nM
> 500 nM | CCO/C(O)=C1\C(CS(=O)(=O)c2ccccc2Cl)=NC(C)=C(C#N)C1c1ccccc1C(F)(F)F (stereo not given) | 360 nM | 350 nM
870 nM | CCO/C(O)=C1\C(CSc2ccccc2)=NC(C)=C(C#N)C1c1cccc([N+](=O)[O-])c1 (stereo not given) | – | –
> 1000 nM | CCO/C(O)=C1\C(CS(=O)(=O)c2ccccc2C)=NC(C)=C(C#N)C1c1ccccc1C(F)(F)F (stereo not given) | 320 nM | 470 nM
> 1000 nM | CCO/C(O)=C1\C(CSc2ccccc2)=NC(C)=C(C#N)C1c1ccccc1 (stereo not given) | – | –
267 nM | CCO/C(O)=C1\C(CSc2ccccc2F)=NC(C)=C(C#N)C1c1ccccc1C(F)(F)F (stereo not given) | – | –
720 nM | CCO/C(O)=C1\C(CS(=O)(=O)c2ccccc2)=NC(C)=C(C#N)C1c1ccccc1Cl (stereo not given) | – | –
> 1000 nM | CCO/C(O)=C1\C(CS(=O)(=O)c2ccccc2)=NC(C)=C(C#N)C1c1ccccn1 (stereo not given) | – | –
51 nM | CCOC(=O)C1=C(C)N=C(CSc2ccccn2)/C(=C(/O)OCC)C1c1ccccc1C(F)(F)F (stereo not given) | – | –
> 1000 nM | CC1=C(C#N)C(c2ccccc2C(F)(F)F)/C(=C(\O)OCCN2CCOCC2)C(C[S+]([O-])c2ccccc2)=N1 (stereo not given) | – | –

IC50 [1] | SMILES | EC25 (Rattus norvegicus [2]) | EC25 (Rattus norvegicus [3])
> 1000 nM | CCO/C(O)=C1\C(CSc2ccccc2Cl)=NC(C)=C(C#N)C1c1ccccc1C(F)(F)F (stereo not given) | – | –
1900 nM | CCO/C(O)=C1\C(C[S+]([O-])c2ccccn2)=NC(C)=C(C#N)C1c1ccccc1C(F)(F)F (stereo not given) | – | –
1000 nM | CCOC(=O)C1=C(CSc2ccccc2)N(CCN(CC)CC)C(C)=C(C#N)C1c1ccccc1C(F)(F)F (stereo not given) | – | –
> 1000 nM | CCO/C(O)=C1\C(C[S+]([O-])c2ccccc2)=NC(C)=C(C#N)C1C1CCCCC1 (stereo not given) | – | –
434 nM | CCO/C(O)=C1\C(CS(=O)(=O)c2ccncc2)=NC(C)=C(C#N)C1c1cccc(Cl)c1Cl (stereo not given) | – | –
160 nM | CCOC(=O)C1=C(C)NC(C[S+]([O-])c2ccccc2C)=C(C(=O)OCC)C1c1ccccc1C(F)(F)F (stereo in doubt; 10a) | – | –
> 1000 nM | CCO/C(O)=C1\C(CSc2ccccc2C)=NC(C)=C(C#N)C1c1ccccc1C(F)(F)F (stereo not given) | – | –
170 nM | CCOC(=O)C1=C(C)NC(C[S+]([O-])c2ccccc2C)=C(C(=O)OCC)C1c1ccccc1C(F)(F)F (stereo in doubt; 10b) | – | –
> 1000 nM | CCO/C(O)=C1\C(C[S+]([O-])c2ccccc2)=NC(C)=C(C#N)C1c1ccccn1 (stereo not given) | – | –
10 nM | CCOC(=O)C1=C(C)N=C(C[S+]([O-])c2ccccn2)/C(=C(/O)OCC)C1c1ccccc1C(F)(F)F (stereo not given) | – | –
37.4 nM | CCOC(=O)C1=C(C)N=C(C[S+]([O-])c2ccncc2)/C(=C(/O)OCC)C1c1ccccc1C(F)(F)F (stereo not given) | – | –
21 nM | CCOC(=O)C1=C(C)N=C(C[S+]([O-])c2ccc(OC)cc2)/C(=C(/O)OCC)C1c1ccccc1C(F)(F)F (stereo in doubt; 8a) | – | –
69 nM | CCO/C(O)=C1\C(CSc2ccc(Cl)c(Cl)c2)=NC(C)=C(C#N)C1c1ccccc1C(F)(F)F (stereo not given) | – | –
> 1000 nM | CCO/C(O)=C1\C(CSc2ccncc2)=NC(C)=C(C#N)C1c1ccccn1 (stereo not given) | – | –
1600 nM | CCOC(=O)C1=C(C[S+]([O-])c2ccccc2)NC(C)=C(C#N)C1c1ccccc1C(F)(F)F (stereo in doubt; 29a) | 120 nM | –
1000 nM | CO/C(O)=C1\C(CSc2ccccc2)=NC(C)=C(C#N)C1c1ccccc1C(F)(F)F (stereo not given) | – | –
1400 nM | CCO/C(O)=C1\C(CSc2ccncc2)=NC(C)=C(C#N)C1c1cccc(Cl)c1Cl (stereo not given) | – | –
> 1000 nM | CCO/C(O)=C1\C(CS(=O)(=O)c2ccccc2)=NC(C)=C(C#N)C1c1cccc[n+]1[O-] (stereo not given) | – | –
18 nM | CCOC(=O)C1=C(C)N=C(C[S+]([O-])c2ccc(OC)cc2)/C(=C(/O)OCC)C1c1ccccc1C(F)(F)F (stereo in doubt; 8b) | – | –
> 1000 nM | CCO/C(O)=C1\C(C[S+]([O-])c2ccccc2)=NC(C)=C(C#N)C1c1ccco1 (stereo not given) | – | –
254 nM | CCO/C(O)=C1\C(CS(=O)(=O)c2ccccc2)=NC(C)=C(C#N)C1c1ccco1 (stereo not given) | – | –

Second part, the molecule before the results:

SMILES | IC50 [1] | EC25 (Rattus norvegicus [2]) | EC25 (Rattus norvegicus [3])
C=CCO/C(O)=C1\C(CSc2ccccc2)=NC(C)=C(C#N)C1c1ccccc1C(F)(F)F (stereo not given) | 580 nM | – | –
CC1=C(C#N)C(c2ccccc2C(F)(F)F)/C(=C(\O)OCCO)C(C[S+]([O-])c2ccccc2)=N1 (stereo not given) | 1000 nM | – | –
CCO/C(O)=C1\C(C[S+]([O-])c2ccncc2)=NC(C)=C(C#N)C1c1ccccc1C(F)(F)F (stereo not given) | 1100 nM | 1200 nM | inactive
CCOC(=O)C1=C(C)N=C(C[S+]([O-])c2ccccc2)/C(=C(/O)OCC)C1c1ccccc1C(F)(F)F (stereo not given) | 27 nM | – | –
CCO/C(O)=C1\C(C[S+]([O-])c2ccccc2)=NC(C)=C(C#N)C1c1ccccc1 (stereo not given) | > 1000 nM | – | –
CC1=C(C#N)C(c2ccccc2C(F)(F)F)C(C(=O)O)=C(C[S+]([O-])c2ccccc2)N1 (stereo not given) | > 1000 nM | – | –
CCO/C(O)=C1\C(C[S+]([O-])c2ccccc2)=NC(C)=C(C#N)C1c1ccccc1Cl (stereo not given) | > 1000 nM | 910 nM | 540 nM
CCO/C(O)=C1\C(CS(=O)(=O)c2ccncc2)=NC(C)=C(C#N)C1c1ccccc1C (stereo not given) | 1410 nM | – | –
CC1=C(C#N)C(c2ccccc2C(F)(F)F)/C(=C(\O)OCC(O)CO)C(CS(=O)(=O)c2ccccc2)=N1 (stereo not given) | > 1000 nM | – | –
CCOC(=O)C1=C(C[S+]([O-])c2ccccc2)NC(C)=C(C#N)C1c1cccc([N+](=O)[O-])c1 (stereo in doubt; 32b) | > 1000 nM | 3000 nM | –
CCO/C(O)=C1\C(CSc2ccccc2)=NC(C)=C(C#N)C1c1ccccn1 (stereo not given) | > 1000 nM | – | –
CCOC(=O)C1=C(C)N=C(C[S+]([O-])c2ccccc2)/C(=C(/O)OCC)C1c1cccnc1 (stereo not given) | > 1000 nM | – | –
CCOC(=O)C1=C(CS(=O)(=O)c2ccccc2)N(C)C2=C(C(=O)CCC2)C1c1ccccc1C(F)(F)F (stereo not given) | – | <100 nM | 180 nM
CCO/C(O)=C1\C(CSc2ccc(Cl)cc2)=NC(C)=C(C#N)C1c1ccccc1C(F)(F)F (stereo not given) | 100 nM | – | –
CCO/C(O)=C1\C(C[S+]([O-])c2ccc(Cl)c(Cl)c2)=NC(C)=C(C#N)C1c1ccccc1C(F)(F)F (stereo not given) | 681 nM | – | –
CCCCc1ccc(SCC2=NC(C)=C(C#N)C(c3ccccc3C(F)(F)F)/C2=C(\O)OCC)c(C)c1 (stereo not given) | > 1000 nM | – | –
CC1=C(C#N)C(c2ccccc2C(F)(F)F)/C(=C(\O)OCCC#N)C(CSc2ccccc2)=N1 (stereo not given) | 1000 nM | – | –
CCOC(=O)C1=C(C)N=C(CSc2ccccc2)/C(=C(/O)OCC)C1c1ccccc1C(F)(F)F (stereo not given) | 1.6 nM | – | –
CCO/C(O)=C1\C(CSc2ccccc2)=NC(C)=C(C#N)C1c1ccccc1C(F)(F)F (stereo not given) | 450 nM | – | –
CCO/C(O)=C1\C(CSc2ccccc2Cl)=NC(C)=C(C(=O)OC)C1c1ccccc1C(F)(F)F (stereo not given) | 36 nM | – | –
CCO/C(O)=C1\C(CSc2ccccn2)=NC(C)=C(C#N)C1c1ccccc1C(F)(F)F (stereo not given) | > 1000 nM | – | –
CCO/C(O)=C1\C(C(C)S(=O)(=O)c2ccccc2)=NC2=C(C(=O)CCC2)C1c1ccccc1C(F)(F)F (stereo not given) | – | <100 nM | 1400 nM
CCOC(=O)C1=C(C)N=C(CSc2ccccc2C)/C(=C(/O)OCC)C1c1ccccc1C(F)(F)F (stereo not given) | 49 nM | – | –
CCOC(=O)C1=C(C)N=C(CSc2ccncc2)/C(=C(/O)OCC)C1c1ccccc1C(F)(F)F (stereo not given) | 32.5 nM | – | –
CCO/C(O)=C1\C(CSc2ccncc2)=NC(C)=C(C#N)C1c1ccccc1Cl (stereo not given) | 366 nM | – | –
CCO/C(O)=C1\C(CSc2ccc(OC)cc2)=NC(C)=C(C#N)C1c1ccccc1C(F)(F)F (stereo not given) | 71 nM | – | –
CC1=C(C#N)C(c2ccccc2C(F)(F)F)C(C(=O)O)=C(CSc2ccccc2)N1 (stereo not given) | > 1000 nM | – | –
CCOC(=O)C1=C(C[S+]([O-])c2ccccc2)NC(C)=C(C#N)C1c1cccc([N+](=O)[O-])c1 (stereo in doubt; 32a) | > 1000 nM | 2500 nM | –
CCO/C(O)=C1\C(CS(=O)(=O)c2ccncc2)=NC(C)=C(C#N)C1c1ccccc1Cl (stereo not given) | 713 nM | – | –
